# Test results taken from ChEMBL document CHEMBL1156066 (J Med Chem, 2009).
# What was measured:
# Cytochrome P450 1A2 = biological target: T1, Cytochrome P450 1A2 (Homo sapiens, UniProt P05177); experiment: Inhibition of recombinant CYP1A2; type: ADME
# T1 sequence (P05177 whole entry): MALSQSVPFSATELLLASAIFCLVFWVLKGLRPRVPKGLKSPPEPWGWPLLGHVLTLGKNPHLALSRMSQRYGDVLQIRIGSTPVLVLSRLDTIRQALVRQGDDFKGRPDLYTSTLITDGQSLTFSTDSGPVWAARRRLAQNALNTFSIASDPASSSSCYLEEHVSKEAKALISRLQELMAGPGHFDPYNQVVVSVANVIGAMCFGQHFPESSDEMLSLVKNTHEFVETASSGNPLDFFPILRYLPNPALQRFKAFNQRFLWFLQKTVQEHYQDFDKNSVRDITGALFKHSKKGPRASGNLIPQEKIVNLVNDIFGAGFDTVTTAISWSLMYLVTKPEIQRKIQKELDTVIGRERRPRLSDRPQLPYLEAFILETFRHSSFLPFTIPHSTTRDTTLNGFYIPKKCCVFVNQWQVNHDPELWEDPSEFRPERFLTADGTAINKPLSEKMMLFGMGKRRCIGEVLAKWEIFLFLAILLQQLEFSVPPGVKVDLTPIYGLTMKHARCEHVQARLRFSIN
# Cytochrome P450 2D6 = Cytochrome P450 2D6 (Homo sapiens, UniProt P10635); experiment: Inhibition of recombinant CYP2D6; type: ADME
# [1] = Inhibition of HIV1 JRFL gp120/CD4 interaction in human HeLa67 cells assessed as inhibition of viral entry after 3 days by luciferase reporter gene assay; type: cell-based
# Summary of the method: (§1)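 HeLa 67 cells (HeLa expressing CD4, CCR5 and CXCR4; DMEM, 10% heat-inactivated FBS, penicillin/streptomycin) were plated at 10^5 cells/well the day before infection. They were then infected with HIV LAI-Δenv-luc pseudotyped with JRFL or LAI envelope, in the presence of 10-step 3-fold DMSO serial dilutions (30 mM stocks), run in duplicate. After 3 days at 37 C, firefly luciferase was read. EC50 was from a one-site fit.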
# [2] = Aqueous solubility of crystalline form of compound in buffer solution of pH 6.5 at 25 degC; type: physicochemical
# Summary of the method: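 Solubility of the crystalline solid was measured 24-72 h after adding it to phosphate buffered solution, pH 6.5, at room temperature.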
# Cytochrome P450 2C9 = Cytochrome P450 2C9 (Homo sapiens, UniProt P11712); experiment: Inhibition of recombinant CYP2C9; type: ADME
# [3] = biological target: Voltage-gated inwardly rectifying potassium channel KCNH2 (Homo sapiens, UniProt Q12809); experiment: Inhibition of human ERG by channel flux assay
# [4] = Permeability across human Caco-2 cell membrane at pH 6.5; type: ADME, cell-based; settings: Caco-2, pH 6.5, read-out: permeability
# Cytochrome P450 3A4 [5] = biological target: T2, Cytochrome P450 3A4 (Homo sapiens, UniProt P08684); experiment: Inhibition of recombinant CYP3A4 using 7-benzyloxyresorufin as substrate; type: ADME
# Cytochrome P450 2C19 = Cytochrome P450 2C19 (Homo sapiens, UniProt P33261); experiment: Inhibition of recombinant CYP2C19; type: ADME
# [6] = Metabolic stability in human liver microsomes assessed as half life; type: ADME, Microsome
# [7] = Cytotoxicity against human MT2 cells after 3 days by XTT assay; type: cell-based
# Summary of the method: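 Uninfected MT-2 cells were exposed to 10-step 3-fold serial compound dilutions (30 mM DMSO stocks), run in parallel with the antiviral assay. Cell health was read by XTT after 3 days. CC50 was fitted with the same one-site equation as EC50.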
# [8] = Lipophilicity, log D at pH 6.5; type: physicochemical; settings: buffer
# Summary of the method: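 Log D was measured by the octanol/water shake-flask method using phosphate buffered solution, pH 6.5.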
# Cytochrome P450 3A4 [9] = biological target: T2, Cytochrome P450 3A4; experiment: Inhibition of recombinant CYP3A4 using benzyloxy-4-(trifluoromethyl)coumarin as substrate; type: ADME
# [10] = Inhibition of HIV1 LAI gp120/CD4 interaction in human HeLa67 cells assessed as inhibition of viral entry after 3 days by luciferase reporter gene assay; type: cell-based; summary of the method: as §1
# [11] = Stability at pH 7 after 48 hrs; type: physicochemical; settings: buffer, pH 7, 48 h
# Summary of the method: (§2)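 The compound was held in solution at pH 2 or pH 7 for 48 h at 37 C and then checked for chemical change.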
# Hepatocyte [12] = experiment: Cytotoxicity against human hepatocytes up to 200 uM in presence of CYP450 enzymes; type: ADME, cell-based
# Summary of the method: (§3)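 Hepatocytes in vitro were exposed to concentrations up to 200 μM, with or without expression of each of the four major CYP 450 enzymes.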
# [13] = Cytotoxicity against human larynx cancer cells; type: cell-based, Cancer cell lines
# [14] = Terminal half life in rat at 5 mg/kg, iv; type: ADME, organism-based; parameters: dose 5 mg/kg, route intravenous; settings: in vivo, read-out: beta t1/2 (converted)
# [15] = Ratio of plasma concentration in dog at 5 mg/kg, po to EC50 for HIV1 clinical isolates; type: ADME, organism-based; parameters: dose 5 mg/kg, route oral; settings: in vivo
# [16] = Cytotoxicity against human T cell; type: cell-based; settings: T cells
# [17] = Solubility at pH 1.5; type: physicochemical; settings: buffer
# [18] = Ratio of plasma concentration in rat at 5 mg/kg, po to EC50 for HIV1 clinical isolates; type: ADME, organism-based; parameters: dose 5 mg/kg, route oral; settings: in vivo
# [19] = Cytotoxicity against human cervical cancer cells; type: cell-based, Cancer cell lines
# [20] = Oral bioavailability in monkey at 5 mg/kg; type: ADME, organism-based, Macaca mulatta; settings: rhesus monkey, in vivo
# [21] = Ratio of plasma concentration in monkey at 5 mg/kg, po to EC50 for HIV1 clinical isolates; type: ADME, organism-based; parameters: dose 5 mg/kg, route oral; settings: in vivo
# [22] = Cytotoxicity against human PBMC; type: cell-based
# [23] = Stability at pH 2 after 48 hrs; type: physicochemical; settings: buffer, pH 2, 48 h; summary of the method: as §2
# [24] = Aqueous solubility of crystalline form of compound in buffer solution of pH 10 at 25 degC; type: physicochemical
# Rattus norvegicus = experiment: AUC in rat at 5 mg/kg, po; type: ADME, organism-based, Plasma; parameters: dose 5 mg/kg, route oral; settings: in vivo
# [25] = Oral bioavailability in rat at 5 mg/kg administered as crystalline suspension; type: ADME, organism-based; settings: in vivo
# [26] = Cytotoxicity against human lung cancer cell; type: cell-based, Cancer cell lines; settings: lung cancer cells
# [27] = Cytotoxicity against human neuronal tumor cells; type: cell-based
# [28] = Aqueous solubility of crystalline form of compound in buffer solution of pH 1.5 at 25 degC; type: physicochemical
# Canis familiaris = experiment: Cardiotoxicity in dog assessed as changes in ECG at 200 mg/kg; type: toxicity, organism-based, Canis lupus familiaris; parameters: dose 200 mg/kg; settings: in vivo
# Summary of the method: (§4)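 Dogs were dosed at 200 mpk, with ECG monitored for drug-related changes and plasma Cmax determined.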
# [29] = Cytotoxicity against human hepatic cancer cells; type: cell-based, Cancer cell lines
# [30] = Cmax in dog at 200 mg/kg; type: ADME, organism-based, Canis lupus familiaris; parameters: dose 200 mg/kg; settings: in vivo; summary of the method: as §4
# [31] = system: Human immunodeficiency virus 1; experiment: Antiviral activity against HIV1 clinical isolates; type: functional, organism-based
# [32] = Cytotoxicity against HEK cells; type: cell-based, HEK293; settings: human
# Hepatocyte [33] = experiment: Cytotoxicity against human hepatocytes up to 200 uM in absence of CYP450 enzymes; type: ADME, cell-based; summary of the method: as §3
# [34] = Solubility at pH 4 to 8; type: physicochemical; settings: buffer
# [35] = Oral bioavailability in dog at 5 mg/kg; type: ADME, organism-based, Canis lupus familiaris; settings: in vivo
# [36] = Aqueous solubility of crystalline form of compound in buffer solution of pH 11 at 25 degC; type: physicochemical
# [37] = Aqueous solubility of crystalline form of compound in buffer solution of pH 2.1 at 25 degC; type: physicochemical
# T2 sequence (P08684 whole entry): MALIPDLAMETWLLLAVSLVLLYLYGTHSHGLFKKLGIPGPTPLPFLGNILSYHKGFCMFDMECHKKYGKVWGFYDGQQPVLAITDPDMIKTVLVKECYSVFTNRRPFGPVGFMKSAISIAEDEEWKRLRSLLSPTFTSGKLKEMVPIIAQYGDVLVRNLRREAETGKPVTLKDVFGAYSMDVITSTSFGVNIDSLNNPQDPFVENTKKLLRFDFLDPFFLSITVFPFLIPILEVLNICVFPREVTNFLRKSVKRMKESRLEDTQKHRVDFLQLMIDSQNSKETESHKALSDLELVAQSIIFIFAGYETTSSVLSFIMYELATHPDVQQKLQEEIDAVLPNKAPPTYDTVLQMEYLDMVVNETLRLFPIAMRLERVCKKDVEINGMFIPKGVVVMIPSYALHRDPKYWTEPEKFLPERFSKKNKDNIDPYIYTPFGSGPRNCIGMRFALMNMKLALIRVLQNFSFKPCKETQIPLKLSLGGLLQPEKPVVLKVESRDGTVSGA
# Cytochrome P450 2D6, sequence (P10635 whole entry): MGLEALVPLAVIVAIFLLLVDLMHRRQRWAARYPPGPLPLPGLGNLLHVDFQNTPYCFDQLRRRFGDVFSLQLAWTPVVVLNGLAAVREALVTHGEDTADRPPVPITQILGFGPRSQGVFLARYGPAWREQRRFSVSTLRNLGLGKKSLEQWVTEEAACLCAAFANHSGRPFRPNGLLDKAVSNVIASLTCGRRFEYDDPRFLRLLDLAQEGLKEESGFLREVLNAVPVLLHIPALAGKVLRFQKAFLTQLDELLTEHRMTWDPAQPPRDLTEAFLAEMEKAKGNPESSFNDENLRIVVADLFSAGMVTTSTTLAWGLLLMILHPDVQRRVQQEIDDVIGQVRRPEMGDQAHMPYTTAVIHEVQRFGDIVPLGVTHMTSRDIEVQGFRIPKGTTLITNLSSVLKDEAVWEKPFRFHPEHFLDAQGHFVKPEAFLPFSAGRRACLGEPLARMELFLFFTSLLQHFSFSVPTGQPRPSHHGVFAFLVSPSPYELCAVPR
# Cytochrome P450 2C19, sequence (P33261 whole entry): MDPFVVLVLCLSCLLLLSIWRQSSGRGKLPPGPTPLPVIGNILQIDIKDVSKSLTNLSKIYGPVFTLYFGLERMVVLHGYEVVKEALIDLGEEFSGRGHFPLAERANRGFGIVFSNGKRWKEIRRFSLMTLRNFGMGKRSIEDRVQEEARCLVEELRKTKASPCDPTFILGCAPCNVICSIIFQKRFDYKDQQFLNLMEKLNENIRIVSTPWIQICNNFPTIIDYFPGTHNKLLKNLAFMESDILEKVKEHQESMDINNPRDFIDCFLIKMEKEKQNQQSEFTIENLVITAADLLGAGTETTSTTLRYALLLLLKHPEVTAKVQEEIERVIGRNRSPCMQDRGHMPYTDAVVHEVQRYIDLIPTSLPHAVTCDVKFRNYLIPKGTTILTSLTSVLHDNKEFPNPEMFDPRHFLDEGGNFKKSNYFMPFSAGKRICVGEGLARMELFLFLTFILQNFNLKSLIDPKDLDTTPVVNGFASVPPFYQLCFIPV
# Cytochrome P450 2C9, sequence (P11712 whole entry): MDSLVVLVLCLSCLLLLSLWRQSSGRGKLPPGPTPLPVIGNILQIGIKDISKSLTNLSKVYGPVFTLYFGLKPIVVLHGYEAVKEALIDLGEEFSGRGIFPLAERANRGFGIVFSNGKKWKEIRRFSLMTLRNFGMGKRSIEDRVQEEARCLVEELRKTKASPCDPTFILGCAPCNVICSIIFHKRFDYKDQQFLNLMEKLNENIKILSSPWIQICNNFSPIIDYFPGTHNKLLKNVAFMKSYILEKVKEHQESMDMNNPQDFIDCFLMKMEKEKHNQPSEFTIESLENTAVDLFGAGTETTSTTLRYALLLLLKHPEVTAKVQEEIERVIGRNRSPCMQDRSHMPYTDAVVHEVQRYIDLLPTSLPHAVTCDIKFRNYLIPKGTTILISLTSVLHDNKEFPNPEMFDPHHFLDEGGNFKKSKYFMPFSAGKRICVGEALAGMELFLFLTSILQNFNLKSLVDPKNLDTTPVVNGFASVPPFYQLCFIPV
# Voltage-gated inwardly rectifying potassium channel KCNH2, sequence (Q12809 whole entry): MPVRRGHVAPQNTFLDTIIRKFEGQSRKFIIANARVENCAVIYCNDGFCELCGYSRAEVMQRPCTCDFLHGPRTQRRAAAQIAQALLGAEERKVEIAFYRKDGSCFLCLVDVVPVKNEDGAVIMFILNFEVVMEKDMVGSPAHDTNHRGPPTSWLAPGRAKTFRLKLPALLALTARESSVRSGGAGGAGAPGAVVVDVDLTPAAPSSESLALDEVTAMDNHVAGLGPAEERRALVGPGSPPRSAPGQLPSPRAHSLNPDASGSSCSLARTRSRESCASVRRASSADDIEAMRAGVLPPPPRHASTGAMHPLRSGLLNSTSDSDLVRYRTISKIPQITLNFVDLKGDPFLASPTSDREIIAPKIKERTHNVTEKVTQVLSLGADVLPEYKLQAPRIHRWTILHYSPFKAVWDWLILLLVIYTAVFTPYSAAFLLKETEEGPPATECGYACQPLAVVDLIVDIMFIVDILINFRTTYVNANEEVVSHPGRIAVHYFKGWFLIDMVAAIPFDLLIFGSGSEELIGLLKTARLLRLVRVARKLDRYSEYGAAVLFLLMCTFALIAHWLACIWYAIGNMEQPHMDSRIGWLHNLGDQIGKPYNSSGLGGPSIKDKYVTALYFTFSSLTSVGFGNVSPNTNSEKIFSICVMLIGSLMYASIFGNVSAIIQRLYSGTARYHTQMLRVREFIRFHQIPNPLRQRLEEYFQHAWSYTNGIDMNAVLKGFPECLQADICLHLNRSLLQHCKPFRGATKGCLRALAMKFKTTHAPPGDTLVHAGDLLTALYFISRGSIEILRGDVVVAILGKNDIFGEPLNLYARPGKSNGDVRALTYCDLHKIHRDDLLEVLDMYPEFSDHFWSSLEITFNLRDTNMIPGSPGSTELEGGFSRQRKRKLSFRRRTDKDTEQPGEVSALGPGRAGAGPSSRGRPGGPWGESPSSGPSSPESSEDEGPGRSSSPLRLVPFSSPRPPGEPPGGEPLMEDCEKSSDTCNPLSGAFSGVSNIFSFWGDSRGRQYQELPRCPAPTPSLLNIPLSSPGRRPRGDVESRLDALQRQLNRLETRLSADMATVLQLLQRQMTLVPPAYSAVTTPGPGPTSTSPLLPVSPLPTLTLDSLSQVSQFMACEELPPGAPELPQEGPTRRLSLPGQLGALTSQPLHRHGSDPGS
smiles,measurement,setting,value
C[C@@H]1CN(C(=O)c2ccccc2)CCN1C(=O)C(=O)c1c[nH]c2ncccc12,IC50,Cytochrome P450 1A2,> 40 µM
same,IC50,Cytochrome P450 2D6,17 µM
same,EC50,[1],0.0017 µM
same,solubility,[2],936 µg/mL
same,IC50,Cytochrome P450 2C9,7.9 µM
same,IC50,[3],> 80 µM
same,Papp,[4],16.8 ×10⁻⁶ cm/s
same,IC50,Cytochrome P450 3A4 [5],> 40 µM
same,IC50,Cytochrome P450 2C19,10 µM
same,half-life,[6],49.5 min
same,CC50 at 72 h,[7],280 µM
same,logD,[8],1.8
same,IC50,Cytochrome P450 3A4 [9],> 40 µM
C[C@@H]1CN(C(=O)c2ccccc2)CCN1C(=O)C(=O)c1c[nH]c2ccncc12,IC50,Cytochrome P450 1A2,> 40 µM
same,IC50,Cytochrome P450 2D6,> 40 µM
same,EC50,[1],0.576 µM
same,solubility,[2],419 µg/mL
same,IC50,Cytochrome P450 2C9,> 40 µM
same,IC50,[3],> 80 µM
same,Papp,[4],1.9 ×10⁻⁶ cm/s
same,IC50,Cytochrome P450 2C19,17 µM
same,half-life,[6],> 100 min
same,CC50 at 72 h,[7],> 300 µM
same,logD,[8],1.2
C[C@@H]1CN(C(=O)c2ccccc2)CCN1C(=O)C(=O)c1c[nH]c2ccccc12,IC50,Cytochrome P450 1A2,> 40 µM
same,IC50,Cytochrome P450 2D6,4.8 µM
same,EC50,[10],0.0049 µM
same,EC50,[1],0.004 µM
same,solubility,[2],16 µg/mL
same,IC50,Cytochrome P450 2C9,5.2 µM
same,IC50,[3],> 80 µM
same,Papp,[4],16.9 ×10⁻⁶ cm/s
same,IC50,Cytochrome P450 3A4 [5],> 40 µM
same,IC50,Cytochrome P450 2C19,2.6 µM
same,half-life,[6],16.9 min
same,CC50 at 72 h,[7],200 µM
same,logD,[8],1.9
same,IC50,Cytochrome P450 3A4 [9],> 40 µM
COc1ncc(OC)c2c(C(=O)C(=O)N3CCN(C(=O)c4ccccc4)CC3)c[nH]c12,IC50,Cytochrome P450 1A2,> 40 µM
same,Stability,[11],Stable
same,Activity,Hepatocyte [12],Non-toxic
same,CC50,[13],≥ 120 µM
same,half-life,[14],144 min
same,Ratio,[15],18
same,IC50,Cytochrome P450 2D6,> 40 µM
same,EC50,[10],0.00115 µM
same,EC50,[1],0.00088 µM
same,CC50,[16],≥ 120 µM
same,solubility,[2],40 µg/mL
same,solubility,[17],900 µg/mL
same,Ratio,[18],18
same,CC50,[19],≥ 120 µM
same,IC50,Cytochrome P450 2C9,30 µM
same,bioavailability,[20],60%
same,Ratio,[21],18
same,IC50,[3],> 80 µM
same,Papp,[4],17.8 ×10⁻⁶ cm/s
same,CC50,[22],≥ 120 µM
same,Stability,[23],Stable
same,solubility,[24],250 µg/mL
same,AUC,Rattus norvegicus,6.3 µg/h/mL
same,IC50,Cytochrome P450 3A4 [5],> 40 µM
same,bioavailability,[25],55%
same,CC50,[26],≥ 120 µM
same,IC50,Cytochrome P450 2C19,> 40 µM
same,half-life,[6],> 100 min
same,CC50 at 72 h,[7],> 300 µM
same,CC50,[27],≥ 120 µM
same,logD,[8],1.5
same,solubility,[28],900 µg/mL
same,Activity,Canis familiaris,Non-toxic
same,IC50,Cytochrome P450 3A4 [9],> 40 µM
same,CC50,[29],≥ 120 µM
same,Cmax,[30],33 µM
same,EC50,[31],0.0365 µM
same,CC50,[32],≥ 120 µM
same,Activity,Hepatocyte [33],Non-toxic
same,solubility,[34],40 µg/mL
C[C@@H]1CN(C(=O)c2ccccc2)CCN1C(=O)C(=O)c1c[nH]c2cccnc12,IC50,Cytochrome P450 1A2,> 40 µM
same,IC50,Cytochrome P450 2D6,> 40 µM
same,EC50,[1],0.0016 µM
same,solubility,[2],932 µg/mL
same,IC50,Cytochrome P450 2C9,> 40 µM
same,IC50,[3],> 80 µM
same,Papp,[4],7.6 ×10⁻⁶ cm/s
same,IC50,Cytochrome P450 3A4 [5],> 40 µM
same,IC50,Cytochrome P450 2C19,36 µM
same,half-life,[6],> 100 min
same,CC50 at 72 h,[7],> 300 µM
same,logD,[8],0.9
same,IC50,Cytochrome P450 3A4 [9],> 40 µM
COc1ccnc2[nH]cc(C(=O)C(=O)N3CCN(C(=O)c4ccccc4)C[C@H]3C)c12,bioavailability,[35],77%
same,half-life,[14],18 min
same,IC50,Cytochrome P450 2D6,9.7 µM
same,EC50,[10],0.00268 µM
same,EC50,[1],0.00147 µM
same,solubility,[2],200 µg/mL
same,bioavailability,[20],24%
same,Papp,[4],5.1 ×10⁻⁶ cm/s
same,AUC,Rattus norvegicus,0.5 µg/h/mL
same,half-life,[6],37 min
same,CC50 at 72 h,[7],> 300 µM
same,logD,[8],1.6
same,EC50,[31],0.0615 µM
same,solubility,[36],3300 µg/mL
same,solubility,[37],1300 µg/mL
C[C@@H]1CN(C(=O)c2ccccc2)CCN1C(=O)C(=O)c1c[nH]c2cnccc12,IC50,Cytochrome P450 1A2,> 40 µM
same,IC50,Cytochrome P450 2D6,38 µM
same,EC50,[1],0.0216 µM
same,solubility,[2],487 µg/mL
same,IC50,Cytochrome P450 2C9,17 µM
same,IC50,[3],> 80 µM
same,Papp,[4],< 1.5 ×10⁻⁶ cm/s
same,IC50,Cytochrome P450 3A4 [5],> 40 µM
same,IC50,Cytochrome P450 2C19,7.2 µM
same,half-life,[6],38.5 min
same,CC50 at 72 h,[7],> 300 µM
same,logD,[8],1.5
same,IC50,Cytochrome P450 3A4 [9],> 40 µM
